Values after ≈ are worked out from the molar mass of the structure shown. Active and inactive are the calls of the source. The rule behind the calls is not given here.
How the values were obtained:
[1] = Inhibition of NPC1/VDAC1 in HUVEC cells assessed as reduction in cell proliferation pretreated for 24 hrs followed by [3H]thymidine incorporation by scintillation counter method; assay type: cell-based; details: Homo sapiens
In short: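 HUVEC proliferation read by [³H]-thymidine incorporation, giving IC50. Mean ± SD of three independent experiments, each run in triplicate.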

[2] = Thermodynamic solubility in 0.001N HCl by HPLC analysis; assay type: physicochemical; details: for solubility thermodynamic: 0.001N HCl, read-out: Therm_solubility
In short: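 Thermodynamic solubility measured in 0.001 N HCl (pH 3), chosen to resemble acidic gastric fluid. Dissolved compound quantified by HPLC and reported in […].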

[3] = molecular target: T1, NPC intracellular cholesterol transporter 1 (Homo sapiens) (UniProt O15118); test: Inhibition of NPC1 in HUVEC cells assessed as accumulation of cholesterol in perinuclear structure at 0.2 uM incubated for 24 hrs by filipin staining based confocal microscopy analysis; assay type: cell-based
T1 sequence (whole entry): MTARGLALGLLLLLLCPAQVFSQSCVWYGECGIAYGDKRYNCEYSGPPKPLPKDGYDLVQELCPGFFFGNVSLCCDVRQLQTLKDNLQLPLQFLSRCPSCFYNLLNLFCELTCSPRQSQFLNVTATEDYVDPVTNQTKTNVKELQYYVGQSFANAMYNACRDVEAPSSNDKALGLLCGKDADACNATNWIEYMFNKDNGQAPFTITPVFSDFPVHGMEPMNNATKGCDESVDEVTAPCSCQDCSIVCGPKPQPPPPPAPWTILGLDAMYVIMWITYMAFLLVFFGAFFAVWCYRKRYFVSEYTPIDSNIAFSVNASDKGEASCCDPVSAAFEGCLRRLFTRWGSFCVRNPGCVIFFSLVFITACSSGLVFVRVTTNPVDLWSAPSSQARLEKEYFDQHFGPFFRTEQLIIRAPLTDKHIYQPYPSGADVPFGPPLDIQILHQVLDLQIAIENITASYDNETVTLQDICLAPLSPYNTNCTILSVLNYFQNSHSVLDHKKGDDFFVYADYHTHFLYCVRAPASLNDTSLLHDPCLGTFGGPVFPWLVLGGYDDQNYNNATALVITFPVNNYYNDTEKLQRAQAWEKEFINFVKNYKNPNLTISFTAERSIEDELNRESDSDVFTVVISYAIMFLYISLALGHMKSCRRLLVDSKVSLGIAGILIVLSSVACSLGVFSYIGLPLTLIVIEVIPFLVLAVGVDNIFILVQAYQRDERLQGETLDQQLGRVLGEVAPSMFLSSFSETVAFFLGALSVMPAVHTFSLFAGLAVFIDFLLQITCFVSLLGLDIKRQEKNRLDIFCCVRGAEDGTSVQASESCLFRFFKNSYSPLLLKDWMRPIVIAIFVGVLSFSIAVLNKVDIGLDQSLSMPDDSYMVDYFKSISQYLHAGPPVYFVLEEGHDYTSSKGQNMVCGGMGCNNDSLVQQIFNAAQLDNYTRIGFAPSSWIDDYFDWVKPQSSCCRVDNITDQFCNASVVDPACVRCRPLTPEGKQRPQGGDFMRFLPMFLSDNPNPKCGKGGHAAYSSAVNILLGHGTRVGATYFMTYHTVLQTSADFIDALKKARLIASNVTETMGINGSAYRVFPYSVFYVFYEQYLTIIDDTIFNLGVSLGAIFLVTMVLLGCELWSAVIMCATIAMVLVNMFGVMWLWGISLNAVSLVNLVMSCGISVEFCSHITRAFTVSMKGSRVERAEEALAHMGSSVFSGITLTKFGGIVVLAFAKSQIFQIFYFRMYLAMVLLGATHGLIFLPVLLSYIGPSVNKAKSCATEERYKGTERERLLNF
In short: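 Primary HUVECs incubated 24 h with 0.2 μM compound or DMSO. Intracellular cholesterol stained with filipin and imaged by confocal fluorescence microscopy, 25x objective.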

HUVEC [4] = test: Effect on VEGFR2 localization in human HUVEC cells assessed as accumulation of VEGFR2 in perinuclear region at 2 uM by DAPI staining based confocal micrscopy; assay type: functional, cell-based
In short: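 HUVECs treated with DMSO or 2 μM compound. Cells immunostained for VEGFR2 (green) and Golgi marker GM130 (red), nuclei counterstained with DAPI. Imaged by confocal microscopy, scoring perinuclear VEGFR2 and its colocalization with GM130.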

[5] = molecular target: Serine/threonine-protein kinase mTOR (Homo sapiens) (UniProt P42345); test: Inhibition of mTOR in HUVEC cells assessed as reduction in phosphorylation of p70S6K measured after 24 hrs by Western blot analysis; assay type: cell-based
In short: (§1)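 HUVECs exposed to test compound at 0.05, 0.25, 0.5, 1 or 2 μM, or DMSO vehicle, for 24 h. Lysates probed by western blot for VEGFR2, phospho- and total ACC, phospho- and total S6K, with β-actin as loading reference.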

Cytochrome P450 3A4 = Cytochrome P450 3A4 (Homo sapiens, UniProt P08684); test: Inhibition of CYP3A4 (unknown origin); assay type: ADME
HUVEC [6] = test: Inhibition of NPC1/VDAC1 in HUVEC cells assessed as inhibition of tube formation at 3 uM measured after 24 hrs by Calcein-AM staining based fluorescence microscopy analysis relative to control; assay type: cell-based; details: Homo sapiens
In short: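 HUVECs seeded on Matrigel-coated wells and treated with DMSO or 3 μM compound for 24 h. Networks stained with Calcein-AM and imaged by fluorescence microscopy. Total tube length quantified from the images against DMSO control. Mean ± SD of three independent experiments.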

[7] = molecular target: Vascular endothelial growth factor receptor 2 (Homo sapiens) (UniProt P35968); test: Inhibition of VEGFR2 glycosylation in HUVEC cells assessed as disappearance of VEGFR2 at 0.5 to 2 uM measured after 24 hrs by Western blot analysis; assay type: cell-based; in short: as §1
[8] = molecular target: AMP-activated protein kinase, AMPK (Homo sapiens) (UniProt P54646+O43741+P54619+Q9UGJ0+Q9Y478+Q13131+Q9UGI9); test: Activation of AMPK in HUVEC cells assessed as phosphorylation of acetyl CoA carboxylase measured after 24 hrs by Western blot analysis; assay type: cell-based; in short: as §1

Sequence of Cytochrome P450 3A4 (P08684 whole entry): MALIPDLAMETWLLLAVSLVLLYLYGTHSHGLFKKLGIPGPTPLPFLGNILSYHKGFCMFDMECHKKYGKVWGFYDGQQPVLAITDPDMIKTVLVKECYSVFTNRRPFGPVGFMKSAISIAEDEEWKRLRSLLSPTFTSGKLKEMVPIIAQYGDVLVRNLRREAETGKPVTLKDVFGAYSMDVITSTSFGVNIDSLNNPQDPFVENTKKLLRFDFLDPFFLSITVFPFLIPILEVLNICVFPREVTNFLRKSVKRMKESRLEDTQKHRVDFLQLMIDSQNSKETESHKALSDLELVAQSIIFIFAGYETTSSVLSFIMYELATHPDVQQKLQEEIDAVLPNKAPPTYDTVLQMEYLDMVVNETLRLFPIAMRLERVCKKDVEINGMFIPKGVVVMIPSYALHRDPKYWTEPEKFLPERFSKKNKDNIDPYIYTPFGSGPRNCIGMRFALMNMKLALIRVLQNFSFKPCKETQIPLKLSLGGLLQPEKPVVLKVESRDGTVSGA
Sequence of Vascular endothelial growth factor receptor 2 (Homo sapiens) (P35968 whole entry): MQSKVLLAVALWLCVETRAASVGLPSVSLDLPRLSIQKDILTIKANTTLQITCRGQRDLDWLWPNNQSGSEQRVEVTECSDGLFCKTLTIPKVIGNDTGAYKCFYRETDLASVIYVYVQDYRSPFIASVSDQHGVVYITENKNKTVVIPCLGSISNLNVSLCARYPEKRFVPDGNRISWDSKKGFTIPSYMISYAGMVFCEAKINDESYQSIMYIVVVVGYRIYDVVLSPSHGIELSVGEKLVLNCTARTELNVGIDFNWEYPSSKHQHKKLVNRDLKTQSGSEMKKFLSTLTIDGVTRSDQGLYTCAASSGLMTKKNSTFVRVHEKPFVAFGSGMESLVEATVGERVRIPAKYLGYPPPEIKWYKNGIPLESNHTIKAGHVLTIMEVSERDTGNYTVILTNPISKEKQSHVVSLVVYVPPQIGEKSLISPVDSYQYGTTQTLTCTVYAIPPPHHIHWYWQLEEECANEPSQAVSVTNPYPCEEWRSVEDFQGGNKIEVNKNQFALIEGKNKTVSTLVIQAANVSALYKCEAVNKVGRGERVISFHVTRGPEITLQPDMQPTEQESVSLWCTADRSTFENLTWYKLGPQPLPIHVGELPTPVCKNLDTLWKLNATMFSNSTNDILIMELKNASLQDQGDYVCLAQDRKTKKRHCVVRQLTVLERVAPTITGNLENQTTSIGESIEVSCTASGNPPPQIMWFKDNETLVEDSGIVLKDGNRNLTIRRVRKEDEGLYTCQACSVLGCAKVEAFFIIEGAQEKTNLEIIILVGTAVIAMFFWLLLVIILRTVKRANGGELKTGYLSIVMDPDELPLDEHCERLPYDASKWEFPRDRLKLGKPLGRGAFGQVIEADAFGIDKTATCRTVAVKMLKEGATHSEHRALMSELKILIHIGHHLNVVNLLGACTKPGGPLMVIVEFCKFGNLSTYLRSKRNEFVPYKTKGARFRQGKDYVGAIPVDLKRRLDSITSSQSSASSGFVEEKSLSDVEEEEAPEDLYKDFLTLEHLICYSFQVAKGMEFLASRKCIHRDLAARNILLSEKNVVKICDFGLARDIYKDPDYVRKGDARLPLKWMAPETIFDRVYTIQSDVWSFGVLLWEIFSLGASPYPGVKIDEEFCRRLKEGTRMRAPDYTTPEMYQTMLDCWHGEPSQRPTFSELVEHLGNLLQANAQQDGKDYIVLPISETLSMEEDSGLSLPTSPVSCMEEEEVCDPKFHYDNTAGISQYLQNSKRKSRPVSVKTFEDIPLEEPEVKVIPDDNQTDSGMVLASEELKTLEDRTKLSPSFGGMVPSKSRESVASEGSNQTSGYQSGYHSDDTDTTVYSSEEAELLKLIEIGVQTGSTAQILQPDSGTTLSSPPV

Row | Structure (SMILES) | IC50 [1] | solubility thermodynamic [2] | also measured
1 | CCC(C)n1ncn(-c2ccc(N3CCN(c4ccc(OC[C@@H]5CO[C@@](Cn6cncn6)(c6ccc(Cl)cc6Cl)O5)cc4)CC3)nc2)c1=O (some centres not stated) | 222 nM | 0.0539 µg/mL (≈ 0.0763 µM) | 
2 | CCC(C)n1ncn(-c2ccc(N3CCN(c4ccc(OC[C@@H]5CO[C@@](Cn6ccnc6)(c6ccc(Cl)cc6Cl)O5)cc4)CC3)nc2)c1=O (some centres not stated) | 98.5 nM | 7.99 µg/mL (≈ 11.3 µM) | 
3 | CCC(C)n1ncn(-c2ccc(N3CCN(c4ccc(OC[C@@H]5CO[C@@](Cn6ccnc6)(c6ccc(Cl)cc6Cl)O5)cn4)CC3)cc2)c1=O (some centres not stated) | 69.1 nM | 2.94 µg/mL (≈ 4.16 µM) | 
4 | CCC(C)n1ncn(-c2ccc(N3CCN(c4ccc(OC[C@@H]5CO[C@@](Cn6ccnc6)(c6ccc(Cl)cc6Cl)O5)nc4)CC3)cc2)c1=O (some centres not stated) | 468 nM | 6.48 µg/mL (≈ 9.19 µM) | 
5 | CCC(C)n1ncn(-c2ccc(N3CCN(c4ccc(OC[C@@H]5CO[C@@](Cn6cncn6)(c6ccc(Cl)cc6Cl)O5)cc4)CC3)c(F)c2)c1=O (some centres not stated) | 128 nM | 0.0291 µg/mL (≈ 0.0402 µM) | 
6 | CCC(C)n1ncn(-c2ccc(N3CCN(c4ccc(OCC5COC(Cn6cncn6)(c6ccc(Cl)cc6Cl)O5)cc4)CC3)cc2)c1=O (configuration not stated) [ITRACONAZOLE] |  |  | inhibition [3]: Active; Activity (HUVEC [4]): Active; Therm_solubility ([2]; buffer): 0.0101 µg/mL
7 | CCC(C)n1ncn(-c2ccc(N3CCN(c4ccc(OC[C@@H]5CO[C@@](Cn6cncn6)(c6ccc(Cl)cc6Cl)O5)nc4)CC3)cc2)c1=O (some centres not stated) | 687 nM | 0.116 µg/mL (≈ 0.164 µM) | 
8 | CCC(C)n1ncn(-c2ccc(N3CCN(c4ccc(OC[C@@H]5CO[C@@](Cn6ccnc6)(c6ccc(Cl)cc6Cl)O5)cn4)CC3)c(F)c2)c1=O (some centres not stated) | 68 nM | 125 µg/mL (≈ 173 µM) | 
9 | CCC(C)n1ncn(-c2ccc(N3CCN(c4ccc(OC[C@@H]5CO[C@@](Cn6cnnn6)(c6ccc(Cl)cc6Cl)O5)cc4)CC3)cc2)c1=O (some centres not stated) |  | 0.321 µg/mL (≈ 0.455 µM) | inhibition [3]: Active
10 | CCC(C)n1ncn(-c2ccc(N3CCN(c4ccc(OC[C@@H]5CO[C@@](Cn6cnnn6)(c6ccc(Cl)cc6Cl)O5)cn4)CC3)cc2)c1=O (some centres not stated) | 77.1 nM | 0.951 µg/mL (≈ 1.34 µM) | inhibition [5]: Dose-dependent effect; inhibition [3]: Active; IC50 (Cytochrome P450 3A4): > 90000 nM; inhibition (HUVEC [6]): 70%; Activity (HUVEC [4]): Active; inhibition [7]: Active; Activity [8]: Dose-dependent effect
11 | CCC(C)n1ncn(-c2ccc(N3CCN(c4ccc(OC[C@@H]5CO[C@@](Cn6cncn6)(c6ccc(Cl)cc6Cl)O5)nc4)CC3)c(F)c2)c1=O (some centres not stated) | 446 nM | 0.255 µg/mL (≈ 0.352 µM) | 
12 | CCC(C)n1ncn(-c2ccc(N3CCN(c4ccc(OC[C@@H]5CO[C@@](Cn6ccnc6)(c6ccc(Cl)cc6Cl)O5)cc4)CC3)c(F)c2)c1=O (some centres not stated) | 70.1 nM | 17.2 µg/mL (≈ 23.7 µM) | 
13 | CCC(C)n1ncn(-c2ccc(N3CCN(c4ccc(OC[C@@H]5CO[C@@](Cn6ccnc6)(c6ccc(Cl)cc6Cl)O5)cc4)CC3)cn2)c1=O (some centres not stated) | 636 nM | 41.3 µg/mL (≈ 58.6 µM) | 
14 | CCC(C)n1ncn(-c2ccc(N3CCN(c4ccc(OC[C@@H]5CO[C@@](Cn6cncn6)(c6ccc(Cl)cc6Cl)O5)cn4)CC3)cc2)c1=O (some centres not stated) | 380 nM | 0.114 µg/mL (≈ 0.161 µM) | 
15 | CCC(C)n1ncn(-c2ccc(N3CCN(c4ccc(OC[C@@H]5CO[C@@](Cn6cncn6)(c6ccc(Cl)cc6Cl)O5)cc4)CC3)cn2)c1=O (some centres not stated) | 188 nM | 0.496 µg/mL (≈ 0.703 µM) | 
16 | CCC(C)n1ncn(-c2ccc(N3CCN(c4ccc(OC[C@@H]5CO[C@@](Cn6cnnn6)(c6ccc(Cl)cc6Cl)O5)cc4)CC3)c(F)c2)c1=O (some centres not stated) | 153 nM | 0.0528 µg/mL (≈ 0.0729 µM) | inhibition [3]: Active; IC50 (Cytochrome P450 3A4): > 90000 nM
17 | CCC(C)n1ncn(-c2ccc(N3CCN(c4ccc(OC[C@@H]5CO[C@@](Cn6cnnn6)(c6ccc(Cl)cc6Cl)O5)cn4)CC3)c(F)c2)c1=O (some centres not stated) | 108 nM | 0.708 µg/mL (≈ 0.975 µM) | inhibition [3]: Active
18 | CCC(C)n1ncn(-c2ccc(N3CCN(c4ccc(OC[C@@H]5CO[C@@](Cn6cncn6)(c6ccc(Cl)cc6Cl)O5)cn4)CC3)c(F)c2)c1=O (some centres not stated) | 173 nM | 0.848 µg/mL (≈ 1.17 µM) | 
